KCNK9 block: KCNK9 potassium channel inhibitors, primary screen, HEK293 cells, thallium flux | Potassium channel subfamily K member 9 (Homo sapiens), Q9NPC2 | AID 488922, 2010 | FluxOR thallium flux fluorescence; hits give low values | actives 1.2% (n = 310,000) | B-score at 10 µM;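 active = ratio B-score over 3 SD below the library mean, with starting fluorescence within 5 SD of its mean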;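 also: negative B-score means less thallium flux so channel inhibition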
Kir21 block: inhibitors of mouse Kir2.1 inward-rectifier potassium channel. Inward rectifier potassium channel 2 (Mus musculus), P35561. HEK293-Kir2.1, FluxOR thallium flux fluorescence; hits give low values. actives 0.85% (n = 310,000). B-score at 10 µM;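 active = fluorescence ratio B-score at or below minus 3 SD of library scores, with starting-brightness B-score within 2 SD, cut at about -4.2 in these data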;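 also: channel flux triggered by added potassium and thallium sulfate stimulus; B-score of peak minus minimum fluorescence over baseline after thallium stimulus; more negative B-score means stronger Kir2.1 block with less thallium influx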
Target sequence (P35561 whole entry, looked up): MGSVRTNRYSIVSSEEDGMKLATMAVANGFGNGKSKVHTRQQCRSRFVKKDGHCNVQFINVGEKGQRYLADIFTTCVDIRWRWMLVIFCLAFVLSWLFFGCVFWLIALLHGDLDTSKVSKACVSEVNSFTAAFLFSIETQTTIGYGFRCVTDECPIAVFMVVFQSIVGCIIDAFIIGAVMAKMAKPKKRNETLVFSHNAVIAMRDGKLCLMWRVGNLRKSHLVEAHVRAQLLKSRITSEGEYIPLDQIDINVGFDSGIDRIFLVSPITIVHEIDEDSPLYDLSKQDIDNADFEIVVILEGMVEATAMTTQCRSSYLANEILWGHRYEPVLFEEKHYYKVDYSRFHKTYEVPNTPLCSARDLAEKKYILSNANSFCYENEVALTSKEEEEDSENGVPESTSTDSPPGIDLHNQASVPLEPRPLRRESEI
KCNQ1 inh: inhibitors of human KCNQ1 channel, primary screen, cell-based, thallium flux, high-throughput; Potassium voltage-gated channel subfamily KQT member 1 (Homo sapiens), P51787; CHO-K1 KCNQ1, FluxOR thallium flux fluorescence; hits give high values; B-score at 10 µM; actives 1.3% (n = 310,000); AID 2642, 2010;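 active = compounds whose thallium flux B-score, printed positive for inhibition, exceeds three library SD while starting fluorescence stays within three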;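 also: channel opened by potassium depolarization with thallium stimulus after 20 min compound exposure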
KCNQ1 pot: potentiators or activators of KCNQ1 channel, primary screen, cell-based, thallium flux, high-throughput; Potassium voltage-gated channel subfamily KQT member 1 (Homo sapiens), P51787; CHO-K1 KCNQ1, thallium flux FluxOR fluorescence; hits give high values; B-score at 10 µM; actives 0.35% (n = 310,000);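 active = fluorescence ratio B-score, a plate-corrected score, at least three library SD, with initial intensity B-score within 5 SD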
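Schedule – 37 °C overnight plating, 90-min dark dye load, 20-min compound pretreatment · System – stable KCNQ1 CHO-K1 line · Probe or stimulus – thallium- and potassium-containing depolarizing buffer · Measured by – kinetic FluxOR fluorescence, 10 s baseline plus 110 s post-stimulus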
KCNK3 inh: human KCNK3 channel inhibitors, primary screen, CHO cells, FluxOR thallium flux, B-score; Potassium channel subfamily K member 3 (Homo sapiens), O14649; FluxOR fluorescence; hits give low values; B-score at 10 µM; actives 0.84% (n = 340,000); AID 602410, 2012;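 active = B-score under library mean minus 4 SD, starting fluorescence ratio at most library mean plus 5 SD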;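 also: more negative B-score means stronger inhibition of thallium flux through KCNK3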
hERG protect: hERG rescue from dofetilide block, primary screen, cell-based, CHO-hERG, FluxOR thallium flux, dofetilide IC70. dofetilide IC70 present. activation (rescue from dofetilide block), less the hit threshold, % at 10 µM. AID 1511, 2009. Voltage-gated inwardly rectifying potassium channel KCNH2 (Homo sapiens), Q12809. actives 0.51% (n = 310,000);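 active = activation above the mean of controls blocked by dofetilide plus 5 SD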;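 also: thallium influx through hERG after potassium depolarization seen as dye fluorescence rise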
KCNK9 block conf: KCNK9 potassium channel inhibitors, confirmation, HEK293 cells, thallium flux, duplicate. shares compounds with KCNK9 block. FluxOR thallium flux fluorescence. inhibition, % at 10 µM. actives 43% (n = 4,900). AID 492992, 2010;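 active = thallium signal inhibited by more than 5 SD of the compound-free buffer control wells, on both duplicate plates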;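 also: 0% = assay buffer control wells without compound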
Kir2-1 spec: mouse Kir2.1 channel inhibition, confirmation, selectivity assay for KCNK9 modulator project, cell-based, HEK293, thallium flux; inhibition, % at 10 µM; actives 4% (n = 4,900); shares compounds with KCNK9 block; Kir2.1 cells, FluxOR thallium flux fluorescence;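 active = thallium signal drop more than 5 SD beyond the mean of the no-compound control wells, seen in both duplicate plates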;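 also: signal is fluorescence rise after thallium addition divided by baseline fluorescence; plate controls were assay buffer only for no effect and full block by chlorpromazine control for full effect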
HEK293 Tl ctr: thallium flux in non-induced HEK293 cells, confirmation, counter-screen for KCNK9 inhibitor project, cell-based, second counter screen, non-induced KCNK9-HEK293. shares compounds with KCNK9 block. FluxOR thallium flux. inhibition, % at 10 µM. actives 40% (n = 4,900);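 active = thallium signal drop beyond 5 SD of the untreated control mean, on both duplicate plates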;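 also: plate controls were buffer only IC0 wells for no effect and SID17386958 at its maximal inhibitory level for full effect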
KCNK3 confirm: retest of human KCNK3 channel inhibitors, confirmation, CHO cells, FluxOR thallium flux, triplicate; shares compounds with KCNK3 inh; FluxOR fluorescence; 0% buffer, 100% carvedilol maximal block; ratio percent of control, % at 10 µM; actives 99% (n = 2,400);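 active = ratio percent of control, averaged over triplicates, above buffer control mean plus 5 SD, cut at about 64% in these data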;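 also: ratio is the fluorescence rise from min to max over baseline after thallium stimulus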
KCNK3 uninduced: thallium flux inhibition in non-induced cells, primary screen, counter-screen for KCNK3 inhibitor project, cell-based, non-induced KCNK3 line, FluxOR thallium, triplicate; actives 40% (n = 2,400); shares compounds with KCNK3 inh; non-induced KCNK3 parental cells; hits give low values; thallium flux ratio (lower = more inhibition) at 10 µM;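 active = thallium flux ratio, averaged over three wells, more than 5 SD below the buffer control mean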;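 also: host cells are CHO cells without KCNK3 induction; ratio is peak minus trough fluorescence over baseline then normalized to buffer controls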
The depositor's hits bear a star; i = inactive; . = no result shown. A selection: hits, their analogues and other compounds. The true share with any hit is near 3.7%.

SMILES	KCNK9 block	Kir21 block	KCNQ1 inh	KCNQ1 pot	KCNK3 inh	hERG protect	KCNK9 block conf	Kir2-1 spec	HEK293 Tl ctr	KCNK3 confirm	KCNK3 uninduced
CCOC(=O)C1CCN(c2nc(-c3ccc(C)cc3)nc3ccccc23)CC1	-8.2*	0.22	i	i	-9.2*	-15	48%*	i	30%*	108*	i
Cc1sc2nc(C3CC3)nc(N3CCN(C(=O)c4ccccc4F)CC3)c2c1C	-13*	0.76	i	i	-12*	-5	i	i	28%*	114*	0.14*
O=C(CSc1nnc(SCc2ccccc2)s1)N/N=C/C=C\c1ccco1	i	0.32	i	i	i	-5	.	.	.	.	.
COc1ccccc1C(CCN(Cc1cccs1)C(C)=O)c1ccco1 (centres undefined)	-9.3*	-2.3	i	i	-13*	-14	40%*	i	34%*	105*	i
O=C(CN1C(=O)NC2(CCCCCC2)C1=O)c1ccc(Cl)s1	i	0.16	i	i	i	-13	.	.	.	.	.
CCOc1ccccc1NC(=O)NC1(C(=O)NCc2cccnc2)CCCCC1	i	1.2	i	i	i	0	.	.	.	.	.
CCN(CC)CCNC(C(=O)Nc1ccc([N+](=O)[O-])cc1Br)c1ccccc1 (centres undefined)	i	-2.1	i	i	i	-13	.	.	.	.	.
CC(=O)n1cc([C@H]2C=C(C(=O)NCc3ccccc3)O[C@@H](OCc3ccc(CO)cc3)C2)c2ccccc21	i	0.02	i	i	i	-10	i	i	i	.	.
CN(Cc1cnn(-c2ccc(F)cc2)c1)Cc1nc(Cc2ccccc2)no1	i	0.04	i	i	i	-14	i	i	i	.	.
CCOc1cc(S(=O)(=O)Nc2ccc(CC)cc2)ccc1Cl	i	-1.1	i	i	i	-14	i	i	i	.	.
COc1ccccc1NS(=O)(=O)c1ccc(O)c(C(=O)OCc2cccc([N+](=O)[O-])c2)c1	-9.2*	-0.12	i	i	-8.8*	-10	i	i	28%*	99*	i
CCOC(=O)c1c(S(=O)(=O)Nc2ccc(F)cc2C)c(C)n(C)c1C	-14*	0.1	i	i	-9.5*	-1	64%*	i	26%*	116*	i
COc1cccc(OC)c1C(=O)Nc1ccc(C(=O)c2ccncc2)cc1	i	0.56	i	i	i	-13	.	.	.	.	.
CC(C)(C)n1nc2c(c1NC(=O)Cc1ccc([N+](=O)[O-])cc1)CS(=O)(=O)C2	i	0.69	i	i	i	-8	.	.	.	.	.
CCOC(=O)c1nn(-c2cccc(OC)c2)c(-c2ccccc2)c1C(=O)c1ccccc1	-10*	1.5	i	i	-9.3*	-7	50%*	i	i	113*	0.14*

Screening results from PubChem.
